From ChEMBL document CHEMBL4041521, “3-Aroylindoles display antitumor activity in vitro and in vivo: Effects of N1-substituents on biological activity” (Eur J Med Chem, 2017)
Activity calls are given as the source filed them. The calls are words filed in the database; no cut-off is given here.

Tests used:
[1] = Inhibition of HDAC activity in human HeLa cell nuclear extract using fluorometric substrate measured after 30 mins by fluorescence assay; type: cell-based
Histone deacetylase 1 = Histone deacetylase 1 (Homo sapiens, UniProt Q13547); assay: Inhibition of recombinant human HDAC1 using fluorogenic substrate by fluorescence assay
Sequence of Histone deacetylase 1 (Q13547 whole entry): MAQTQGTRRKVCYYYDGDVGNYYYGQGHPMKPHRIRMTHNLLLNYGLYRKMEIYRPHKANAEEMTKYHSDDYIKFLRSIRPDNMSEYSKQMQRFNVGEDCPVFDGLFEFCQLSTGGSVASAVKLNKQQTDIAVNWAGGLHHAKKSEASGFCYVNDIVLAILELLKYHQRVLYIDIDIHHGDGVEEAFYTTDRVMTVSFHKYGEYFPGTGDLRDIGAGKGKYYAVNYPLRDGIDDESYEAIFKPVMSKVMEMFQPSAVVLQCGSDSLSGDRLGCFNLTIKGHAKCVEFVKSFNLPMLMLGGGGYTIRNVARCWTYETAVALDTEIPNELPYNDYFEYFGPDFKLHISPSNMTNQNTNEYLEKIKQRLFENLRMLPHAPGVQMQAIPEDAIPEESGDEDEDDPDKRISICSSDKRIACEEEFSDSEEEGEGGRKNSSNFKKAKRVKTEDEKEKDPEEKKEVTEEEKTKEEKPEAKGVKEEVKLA

[2] = molecular target: T1, Protein deacetylase HDAC6 (Homo sapiens, UniProt Q9UBN7); assay: Inhibition of recombinant human HDAC6 using fluorogenic substrate by fluorescence assay
T1 sequence (Q9UBN7 whole entry): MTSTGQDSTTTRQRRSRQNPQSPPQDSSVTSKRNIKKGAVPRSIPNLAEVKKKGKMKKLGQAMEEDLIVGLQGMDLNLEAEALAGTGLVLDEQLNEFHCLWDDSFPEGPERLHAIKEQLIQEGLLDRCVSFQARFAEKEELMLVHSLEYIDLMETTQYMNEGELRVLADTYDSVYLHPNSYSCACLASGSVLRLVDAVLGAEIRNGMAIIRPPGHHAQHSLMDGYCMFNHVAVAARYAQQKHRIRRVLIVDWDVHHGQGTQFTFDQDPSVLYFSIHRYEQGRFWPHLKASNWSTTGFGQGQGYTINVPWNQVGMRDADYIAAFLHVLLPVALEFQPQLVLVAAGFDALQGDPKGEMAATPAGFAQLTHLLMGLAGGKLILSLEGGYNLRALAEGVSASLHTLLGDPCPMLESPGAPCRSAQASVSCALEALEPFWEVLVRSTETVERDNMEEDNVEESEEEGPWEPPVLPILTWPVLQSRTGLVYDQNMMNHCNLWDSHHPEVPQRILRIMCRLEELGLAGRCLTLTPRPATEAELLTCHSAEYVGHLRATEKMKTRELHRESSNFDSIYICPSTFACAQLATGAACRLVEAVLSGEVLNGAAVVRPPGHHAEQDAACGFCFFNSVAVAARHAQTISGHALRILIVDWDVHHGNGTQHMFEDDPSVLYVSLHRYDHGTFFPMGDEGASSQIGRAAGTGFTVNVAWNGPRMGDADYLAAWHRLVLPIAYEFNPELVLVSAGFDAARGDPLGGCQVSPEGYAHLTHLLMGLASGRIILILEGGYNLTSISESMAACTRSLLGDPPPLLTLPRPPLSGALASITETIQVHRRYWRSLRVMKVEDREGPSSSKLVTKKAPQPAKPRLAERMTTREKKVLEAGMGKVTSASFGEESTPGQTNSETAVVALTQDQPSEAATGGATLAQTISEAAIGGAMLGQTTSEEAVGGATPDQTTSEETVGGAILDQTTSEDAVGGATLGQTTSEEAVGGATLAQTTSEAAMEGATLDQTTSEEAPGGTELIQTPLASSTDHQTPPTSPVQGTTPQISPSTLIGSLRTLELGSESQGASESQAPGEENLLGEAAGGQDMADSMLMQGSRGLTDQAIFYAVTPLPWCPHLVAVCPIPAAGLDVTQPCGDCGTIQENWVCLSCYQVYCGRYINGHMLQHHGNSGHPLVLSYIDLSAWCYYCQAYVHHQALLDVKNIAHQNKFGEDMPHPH

Histone deacetylase 2 = Histone deacetylase 2 (Homo sapiens, UniProt Q92769); assay: Inhibition of recombinant human HDAC2 using fluorogenic substrate by fluorescence assay
Sequence of Histone deacetylase 2 (Q92769 whole entry): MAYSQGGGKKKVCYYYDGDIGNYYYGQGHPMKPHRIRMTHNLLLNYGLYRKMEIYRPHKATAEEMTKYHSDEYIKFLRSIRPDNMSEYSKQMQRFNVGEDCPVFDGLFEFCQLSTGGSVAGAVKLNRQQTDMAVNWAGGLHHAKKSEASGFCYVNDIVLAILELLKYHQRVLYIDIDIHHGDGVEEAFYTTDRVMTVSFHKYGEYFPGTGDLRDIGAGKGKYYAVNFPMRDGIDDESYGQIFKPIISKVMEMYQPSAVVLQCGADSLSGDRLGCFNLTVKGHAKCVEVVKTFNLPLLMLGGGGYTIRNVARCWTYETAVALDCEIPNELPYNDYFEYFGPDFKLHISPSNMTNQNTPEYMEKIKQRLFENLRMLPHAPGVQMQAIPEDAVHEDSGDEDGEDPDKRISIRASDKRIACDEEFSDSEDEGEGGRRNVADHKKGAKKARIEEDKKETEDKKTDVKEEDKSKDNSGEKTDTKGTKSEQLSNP

HCT-116 = assay: Antiproliferative activity against human HCT116 cells measured after 48 hrs by sulforhodamine-B assay; type: functional, cell-based; settings: HCT-116, 48 h
Sus scrofa [3] = organism: Sus scrofa; assay: Inhibition of purified porcine tubulin polymerization at 1 to 10 uM measured every 1 min for 30 mins
PC-3 = assay: Antiproliferative activity against human PC3 cells measured after 48 hrs by sulforhodamine-B assay; type: functional, cell-based; settings: PC-3, 48 h
A549 = assay: Antiproliferative activity against human A549 cells measured after 48 hrs by sulforhodamine-B assay; type: functional, cell-based; settings: A549, 48 h
Sus scrofa [4] = organism: Sus scrofa; assay: Inhibition of purified porcine tubulin polymerization measured every 1 min for 30 mins
Homo sapiens [5] = organism: Homo sapiens; assay: Inhibition of tubulin polymerization in human PC3 cells assessed as […] in MPM2 expression at 0.01 to 10 uM by Western blot analysis; type: cell-based
Sus scrofa [6] = organism: Sus scrofa; assay: Inhibition of purified porcine tubulin polymerization at 10 uM measured every 1 min for 30 mins
Homo sapiens [7] = organism: Homo sapiens; assay: Inhibition of HDAC in human PC3 cells assessed as increase in alpha-tubulin acetylation by Western blot analysis; type: cell-based
How it was run: (§1)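 PC3 prostate cancer cells treated, then lysed in 20 mM Tris-HCl pH 7.5 with 150 mM NaCl, EDTA/EGTA, phosphatase and protease inhibitors, 0.1% Triton X-100. Lysates spun 13,000 rpm for 30 min, then immunoblotted for acetylated α-tubulin and acetylated histone H3.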

Homo sapiens [8] = organism: Homo sapiens; assay: Inhibition of HDAC in human PC3 cells assessed as increase in histone-H3 acetylation by Western blot analysis; type: cell-based; how it was run: as §1
Mus musculus = assay: Toxicity in human RPMI8226 cells xenografted in athymic mouse assessed as mortality at 1 mg/kg, ip administered once in a week; type: organism-based; settings: in vivo
How it was run: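 RPMI-8226 xenograft nude mice given bortezomib 1 mg/kg i.p. once a week as reference treatment; animal deaths recorded.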

Homo sapiens [9] = organism: Homo sapiens; assay: Selectivity ratio of IC50 for recombinant human HDAC8 to IC50 for recombinant human HDAC6
Homo sapiens [10] = organism: Homo sapiens; assay: Inhibition of HDAC in human PC3 cells assessed as increase in histone-H3 acetylation at 0.01 to 10 uM by Western blot analysis; type: cell-based; how it was run: as §1

Row | SMILES | IC50 [1] | IC50 (Histone deacetylase 1) | IC50 [2] | IC50 (Histone deacetylase 2) | IC50 (HCT-116) | inhibition (Sus scrofa [3]) | IC50 (PC-3) | IC50 (A549) | inhibition (Sus scrofa [4]) | inhibition (Homo sapiens [5]) | inhibition (Sus scrofa [6]) | alpha-tubulin acetylation increase (Homo sapiens [7]) | inhibition (Homo sapiens [8]) | Activity (Mus musculus) | Ratio IC50 (Homo sapiens [9]) | inhibition (Homo sapiens [10])
1 | COc1ccc2c(C(=O)c3cc(OC)c(OC)c(OC)c3)cn(S(=O)(=O)c3ccc(/C=C/C(=O)NO)cc3)c2c1 | > 10 µM | > 10 µM | > 10 µM | > 10 µM | 0.0703 µM | Active | 0.0667 µM | 0.12 µM | – | – | – | – | – | – | – | –
2 | COc1ccc2c(C(=O)c3cc(OC)c(OC)c(OC)c3)cn(Cc3ccc(C(=O)Nc4ccccc4N)cc3)c2c1 | > 10 µM | – | – | – | 0.231 µM | – | 0.157 µM | 0.208 µM | Dose-dependent effect | – | – | – | – | – | – | –
3 | COc1ccc(C(=O)c2cn(Cc3ccc(C(=O)NO)cc3)c3cc(OC)ccc23)cc1 | 0.145 µM | 0.158 µM | 0.108 µM | 0.209 µM | 1.9 µM | – | 1.84 µM | 0.94 µM | – | inactive | inactive | Dose-dependent effect | Dose-dependent effect | – | – | –
4 | CC(C)C[C@H](NC(=O)[C@H](Cc1ccccc1)NC(=O)c1cnccn1)B(O)O [BORTEZOMIB] | – | – | – | – | – | – | – | – | – | – | – | – | – | Toxic | – | –
5 | COc1cc(C(=O)c2cn(Cc3ccc(/C=C/C(=O)NO)cc3)c3ccccc23)cc(OC)c1OC | 0.178 µM | 0.141 µM | 0.138 µM | 0.386 µM | 5.5 µM | – | 2.6 µM | 1.9 µM | – | inactive | inactive | Dose-dependent effect | Dose-dependent effect | – | – | –
6 | CN1CCc2c(c3ccccc3n2Cc2ccc(C(=O)NO)cc2)C1 | – | – | – | – | – | – | – | – | – | – | – | – | – | – | 14 | –
7 | COc1ccc2c(C(=O)c3cc(OC)c(OC)c(OC)c3)cn(Cc3ccc(/C=C/C(=O)NO)cc3)c2c1 | 0.147 µM | 0.13 µM | 0.0705 µM | 0.288 µM | 1.67 µM | – | 0.666 µM | 0.678 µM | Dose-dependent effect | – | – | Dose-dependent effect | Dose-dependent effect | – | – | –
8 | COc1cc(C(=O)c2cn(S(=O)(=O)c3cccc(/C=C/C(=O)NO)c3)c3ccccc23)cc(OC)c1OC | 0.172 µM | 0.139 µM | 0.792 µM | 2.32 µM | 6.68 µM | – | 5.77 µM | 4.59 µM | – | inactive | inactive | – | – | – | – | inactive
